Efflux pump mplx = inhibitors of Candida antifungal efflux pumps expressed in yeast; inhibition, % at 10 µM; S. cerevisiae Candida pump triplex, Nile Red efflux; 0.44% of 330,000 active; AID 485275;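 active means plate passing quality check with inhibition over a set limit, or well fluorescence over plate mean plus 4 SD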;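 further: Nile Red retained in pooled yeast measured as flow cytometry median fluorescence; 0% = buffer negative control and 100% = Enniatin B positive control; higher means more Nile Red kept so more efflux inhibition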
TAG inh = reduces triacylglycerol accumulation in H9c2 cells; inhibition, % at 12.5 µM; Nile Red lipid (TAG) fluorescence; cells loaded with 200 µM oleic acid; 0.66% of 230,000 active;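 active means pattern-corrected inhibition of lipid staining of at least 50% with the nuclear-stain viability signal not falling by more than 50%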;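 further: 0% = DMSO wells and 100% = triacsin C control wells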
AHR activator = activates the human aryl hydrocarbon receptor; 2.5% of 320,000 active; P35869; activation, % at 5 µM; AHR-responsive luciferase reporter cells, luminescence; in the data active means activation above about 47%;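 further: 0% = vehicle wells and 100% = reference agonist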
Target sequence (P35869 whole entry, looked up): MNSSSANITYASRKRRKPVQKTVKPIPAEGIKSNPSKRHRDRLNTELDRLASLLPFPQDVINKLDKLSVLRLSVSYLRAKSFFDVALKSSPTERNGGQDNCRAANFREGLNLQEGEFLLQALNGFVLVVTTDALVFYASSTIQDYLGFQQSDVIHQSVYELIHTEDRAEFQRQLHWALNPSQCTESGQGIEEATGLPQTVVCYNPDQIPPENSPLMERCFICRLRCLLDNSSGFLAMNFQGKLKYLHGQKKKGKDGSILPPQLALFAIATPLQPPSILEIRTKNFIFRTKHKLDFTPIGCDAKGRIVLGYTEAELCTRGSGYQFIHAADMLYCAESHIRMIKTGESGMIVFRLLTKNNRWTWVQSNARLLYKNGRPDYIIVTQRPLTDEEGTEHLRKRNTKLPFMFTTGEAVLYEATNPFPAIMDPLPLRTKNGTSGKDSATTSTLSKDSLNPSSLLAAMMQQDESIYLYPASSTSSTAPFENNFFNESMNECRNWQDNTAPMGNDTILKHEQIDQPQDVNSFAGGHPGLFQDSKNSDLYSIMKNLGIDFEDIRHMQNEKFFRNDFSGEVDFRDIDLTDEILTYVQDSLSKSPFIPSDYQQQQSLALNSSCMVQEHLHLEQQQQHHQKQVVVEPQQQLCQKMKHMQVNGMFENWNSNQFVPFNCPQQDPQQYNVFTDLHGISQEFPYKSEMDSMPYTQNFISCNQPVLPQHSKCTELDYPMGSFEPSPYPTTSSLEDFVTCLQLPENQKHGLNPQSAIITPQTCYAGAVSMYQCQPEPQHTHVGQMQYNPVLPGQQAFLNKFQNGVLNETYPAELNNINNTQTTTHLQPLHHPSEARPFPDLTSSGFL
SMARCA2 act = SMARCA2 function activation, primary screen; MG213 cells, MMTV-luciferase reporter, dexamethasone, overnight; activation, % at 9.1 µM; 1% of 370,000 active; AID 652017; in the data active means activation above about 7.8%;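 further: 0% = vehicle wells and 100% = reference activator wells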
Tb MetRS inh = blocks T. brucei methionyl-tRNA synthetase activity; purified T. brucei MetRS, ATP depletion, Kinase-Glo luminescence; inhibition, % at 11.9 µM; 0.4% of 360,000 active;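 active means inhibition above a per-plate cutoff of the control wells' mean inhibition plus 3 SD, cut at about 5.5% in these data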;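 further: 0% = DMSO wells median and 100% = median of wells with control inhibitor compound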
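Material: T. brucei methionyl-tRNA synthetase, purified; reagent: substrates ATP, L-methionine and bulk Escherichia coli tRNA; dosing: 11.9 µM single point; timing: 15 min plus 2 h at 25 °C; detection: luminescence of leftover ATP; evaluation: % inhibition; control set: DMSO-only wells as low control; replicates: singlicate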
Yeast cmpd fluor = flagged as fluorescent in efflux inhibitor counter-screen. shares compounds with Efflux pump mplx. S. cerevisiae AD/pABC3, compound fluorescence, flow cytometry. fluorescence ratio to DMSO, % at 10 µM. 4% of 1,700 active;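 active means fluorescence ratio to DMSO above its plate's cutoff, the plate mean ratio plus 5 SD, cut at about 210% in these data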;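 further: unstained yeast with no Nile Red so the signal is compound autofluorescence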
Mdr1 pump inh = Candida Mdr1 efflux pump inhibition. shares compounds with Efflux pump mplx. S. cerevisiae AD/CaMDR1, Nile Red efflux, flow cytometry. inhibition, % at 10 µM. 1% of 1,700 active. AID 588518; in the data active means inhibition above about 26%;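 further: 0% = DMSO vehicle and 100% = reference inhibitor; higher means more Nile Red retained so more efflux inhibition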
CaCdr2 efflux inh = blocks the Candida albicans Cdr2 efflux pump in yeast | shares compounds with Efflux pump mplx | S. cerevisiae AD/CaCDR2, Nile Red retention, flow cytometry | Nile Red retention ratio vs DMSO, % at 10 µM | 4% of 1,700 active; in the data active means Nile Red retention ratio vs DMSO above about 190%;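 further: higher ratio means more blocking of Cdr2 efflux of the dye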
Cdr1 pump inh = blocks the Candida albicans Cdr1 efflux pump in yeast. shares compounds with Efflux pump mplx. S. cerevisiae AD/CaCDR1, Nile Red efflux, flow cytometry. inhibition, % at 10 µM. 1% of 1,700 active. AID 588522;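 active means inhibition above the screen-wide mean plus twice its standard deviation, cut at about 32% in these data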
Numbers without * were called inactive; · = not tested or not shown. Hits are enriched below; roughly 4.1% of the tested compounds scored in any of these assays.

SMILES	Efflux pump mplx	TAG inh	AHR activator	SMARCA2 act	Tb MetRS inh	Yeast cmpd fluor	Mdr1 pump inh	CaCdr2 efflux inh	Cdr1 pump inh
CCOc1ccc(CCNC(=O)CN2CCN(Cc3ccc(F)cc3)C2=O)cc1OCC	0.1	32.6	0.3	0.3	-0.5	·	·	·	·
O=S1(=O)c2c(cccc2N2CCSCC2)Oc2ccccc2CN1Cc1cn(Cc2cccc(F)c2)nn1	·	·	·	0.1	·	·	·	·	·
CCC(=O)N1CCC2(CC1)Oc1ccc(Cl)cc1C(=O)C21CC(c2ccc(Cl)cc2)=NO1 (stereo unspecified)	0.2	0.5	2.2	-0.1	-0.3	106.7	0.2	108.3	0.1
CC(C)c1ccc(OCC(=O)NC2CCCC2)cc1	9.2*	1.9	9.1	4.8	-0.2	113.2	-0.1	110.2	0.0
CCN(CC)c1ccc(/C=C2\CCC(/C=N/NC(=O)c3ccc(=O)n(C)c3)=C2N2CCOCC2)cc1	1.0*	·	-4.1	-1.5	0.1	112.2	0.5	125.0	-0.2
CCNC(=O)N(C)[C@H]1C[C@H]2c3[nH]c4c(-c5ccccc5)cccc4c3CCN2C(=O)[C@H]1[C@H](C)O	·	·	·	-4.3	·	·	·	·	·
CCOc1ccc(CNC(=O)NS(=O)(=O)c2ccc(OC)cc2)cc1	5.9*	·	-0.7	0.8	-0.8	97.6	0.1	107.2	-0.1
O=C(c1ccoc1)N1CCC2(CC1)Oc1ccc(F)cc1C(=O)C21CC(c2cccnc2)=NO1 (stereo unspecified)	-0.2	9.3	-0.7	-0.8	-0.2	·	·	·	·
Cc1nn(Cc2cccc(C(=O)NC34CC5CC(CC(C5)C3)C4)c2)c(C)c1Br	0.3*	27.5	5.9	-2.1	-3.1	107.8	-0.1	101.8	-0.1
Cc1cc(C)cc(N(C(=O)Cn2nnc(-c3ccccc3)n2)C(C(=O)NC2CCCCC2)c2ccccn2)c1 (stereo unspecified)	6.4*	·	1.1	0.5	0.0	105.4	-0.1	100.8	0.1
O=C(NNC(=O)C1CC1)c1cc(Cl)nc2ccccc12	0.1	5.5	16.2	-2.6	-0.2	·	·	·	·
COc1ccccc1/C=C/C1=NC(=C\C=C/c2ccccc2)/C(=O)O1	5.2*	·	3.0	0.8	-0.5	112.7	0.1	110.1	0.4
CS(=O)(=O)N1CCC(C(=O)Nc2ccc(F)cc2F)CC1	0.1	-12.8	-1.0	-2.1	-0.2	·	·	·	·
O=C(CN1CCN(CCOCCO)CC1)N1c2ccccc2Sc2ccc(Cl)cc21	1.4*	-13.2	9.9	·	0.5	105.0	-0.2	103.6	0.0
O=C(NC1CCCCN(Cc2ccc(Cl)cc2)C1=O)c1cc(-c2ccccc2)no1 (stereo unspecified)	·	·	·	-2.7	·	·	·	·	·
O=C(CN1C(=O)NC2(CCCCCCC2)C1=O)NC1CCCc2ccccc21 (stereo unspecified)	0.0	12.2	-1.5	-0.2	0.1	·	·	·	·
COc1ccc(-n2c(SCC(=O)Nc3ccc(S(=O)(=O)Nc4nccs4)cc3)nnc2-c2ccco2)cc1	·	·	·	-4.6	·	·	·	·	·
O=C(Nc1ccc(S(=O)(=O)Nc2ccccn2)cc1)c1cccc(Br)c1	6.2*	-12.7	0.1	-2.8	0.2	100.2	-0.3	86.7	-0.4
Cc1cccc(NC(=O)CNC(=O)[C@@H](Cc2ccccc2)NC(=O)[C@H]2O[C@@H](n3ccc(=O)[nH]c3=O)[C@H](O)[C@@H]2O)c1C	·	·	·	-4.8	·	·	·	·	·
COc1ccc(C2C(C(=O)N3CCN(c4ccccc4Cl)CC3)CC(=O)N2c2ccc(OC)cc2)cc1 (stereo unspecified)	·	·	·	-1.4	·	·	·	·	·
O=C(OC12CCCN(C1)/C(=C/c1cccnc1)C2)c1ccco1 (stereo unspecified)	·	·	·	-3.2	·	·	·	·	·
O=C(NCc1ccc(F)cc1)c1noc2c1CCCC2	0.9*	·	-4.9	·	-0.5	83.3	-0.4	95.4	-0.5
CCCCCCCCCCCCCCCC[N+](C)(C)CCN(Cc1ccc(OC)cc1)c1ncccn1	2.4*	121.3	-2.6	·	-1.3	101.5	0.1	144.1	0.0
COc1ccccc1CNC(=O)COc1ccccc1OC	1.0*	-14.9	19.0	0.1	-0.1	107.9	0.1	99.6	0.0
COC(=O)[C@]12C[C@H](CC(=O)NCc3ccc(C)o3)C(=O)N(Cc3ccc4c(c3)OCO4)C1=C[C@H](C(C)C)O[C@@H]2C1CC1	·	·	·	-5.0	·	·	·	·	·
SMILES	Efflux pump mplx	TAG inh	AHR activator	SMARCA2 act	Tb MetRS inh	Yeast cmpd fluor	Mdr1 pump inh	CaCdr2 efflux inh	Cdr1 pump inh
C[C@@H]1CN([C@@H](C)CO)C(=O)c2cc(Br)cnc2O[C@@H]1CN(C)C(=O)c1ccc(F)cc1	·	·	·	-0.8	·	·	·	·	·
O=C(CSc1nnc(Cc2cccs2)n1Cc1ccco1)Nc1ccc(Cl)cc1Cl	0.2	·	-1.3	-3.0	0.0	101.1	0.1	100.1	-0.1
COc1ccc2[nH]cc(/C=C/c3cc[n+](C)cc3)c2c1	2.2	·	19.5	-2.3	-0.1	418.7*	5.6	135.6	3.0
O=C(N/N=C/c1c(Cl)cccc1Cl)c1n[nH]c2c1CCCC2	-0.1	·	12.8	0.4	-0.8	·	·	·	·
Cc1ccc(O)c(NC(=S)NC(=O)/C=C/c2ccco2)c1	-0.1	-1.9	22.4	4.5	0.4	·	·	·	·
C#CCN1C[C@@]2(O)CC[C@@H](O)[C@@H](OC)[C@@H]2[C@@]1(C)[C@H](O)CC=C(C)C	·	·	·	-0.9	·	·	·	·	·
COC(=O)[C@]12C[C@H](CC(=O)NCc3cccs3)C(=O)N(Cc3cccc4ccccc34)C1=C[C@H](C(C)(C)C)O[C@@H]2C	·	·	·	-1.9	·	·	·	·	·
COc1cccc(-c2sc3cc(OC)c(OC)cc3c2-c2ccc(OCCN3CCCCC3)cc2)c1	0.7	91.9*	·	·	-2.1	98.2	-0.1	116.4	0.1
COc1cccc(C(=O)Nc2ccc(C(=O)NCC3COc4ccccc4O3)cc2)c1 (stereo unspecified)	·	·	·	-2.3	·	·	·	·	·
O=C(Nc1cccnc1)c1scc2c1OCCO2	0.1	2.4	-7.7	-1.6	-1.5	·	·	·	·
COc1cccc(C(=O)N[C@@H](CC(C)C)C(=O)N2CCC[C@H]2C(=O)NCc2ccccc2)c1	·	·	·	0.0	·	·	·	·	·
CCc1cc2c(=O)n(Cc3ccccc3)c(SC3CCOC3=O)nc2s1 (stereo unspecified)	0.9*	-5.5	3.8	0.0	-0.3	97.8	-0.3	112.4	0.1
COc1ccc(OC)c(CNn2c(-c3cccc(C)c3)nc3ccccc3c2=O)c1	0.7*	·	20.3	2.4	-0.2	89.9	-0.2	100.1	0.1
Cc1cc(C)nc(SCc2nnc(SCC(=O)Nc3ccc(C)c(C)c3)n2Cc2ccco2)n1	1.0*	6.1	46.0	-4.0	-1.1	218.9	0.8	99.7	9.3

High-throughput results deposited in PubChem BioAssay by several laboratories.
